Data as given in ChEMBL document CHEMBL1144107, “Novel and known constituents from Buddleja species and their activity against leukocyte eicosanoid generation” (J Nat Prod, 1999).

Key:
Rattus norvegicus = organism: Rattus norvegicus; experiment: Inhibition of cyclooxygenase in Wistar rat peritoneal leukocytes at 50 ug/mL; type: cell-based
Procedure, shortened: (§1)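 Peritoneal leukocytes (~85% PMNs) came from male Wistar rats (200-300 g) 16-20 h after ip 6% oyster glycogen and were used at 2.5 × 10^6 cells/mL in complete HBSS. The COX readout was supernatant TXB2 by radioimmunoassay (3H-TXB2 tracer, rabbit antiserum, 4 °C, 18 h).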

[1] = target: T1, Polyunsaturated fatty acid 5-lipoxygenase (Rattus norvegicus) (UniProt P12527); experiment: Inhibition of 5-lipoxygenase in Wistar rat peritoneal leukocytes at 50 ug/mL; type: cell-based
T1 sequence (whole entry): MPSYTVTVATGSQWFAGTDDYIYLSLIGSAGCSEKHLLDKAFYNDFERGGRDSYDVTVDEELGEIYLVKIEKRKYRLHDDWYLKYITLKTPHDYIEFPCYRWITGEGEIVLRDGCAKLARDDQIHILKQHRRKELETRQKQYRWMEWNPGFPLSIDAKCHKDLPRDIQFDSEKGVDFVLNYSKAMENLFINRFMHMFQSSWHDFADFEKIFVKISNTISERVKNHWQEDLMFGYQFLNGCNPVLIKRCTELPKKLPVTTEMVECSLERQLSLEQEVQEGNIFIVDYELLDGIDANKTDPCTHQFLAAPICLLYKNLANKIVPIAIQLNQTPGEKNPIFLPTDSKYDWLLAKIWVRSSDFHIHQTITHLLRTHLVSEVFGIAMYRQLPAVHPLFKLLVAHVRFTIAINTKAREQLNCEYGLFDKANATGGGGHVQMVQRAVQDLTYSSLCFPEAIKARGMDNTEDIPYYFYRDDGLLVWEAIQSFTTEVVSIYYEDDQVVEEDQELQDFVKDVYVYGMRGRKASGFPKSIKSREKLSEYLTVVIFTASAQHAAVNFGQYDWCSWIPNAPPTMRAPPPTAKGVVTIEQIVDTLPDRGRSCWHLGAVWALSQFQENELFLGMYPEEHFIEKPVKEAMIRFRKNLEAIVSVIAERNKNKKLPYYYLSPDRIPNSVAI
Procedure, shortened: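 Leukocytes (~85% PMNs) were elicited in male Wistar rats (200-300 g) with ip 6% oyster glycogen and harvested 16-20 h later. Cells at 2.5 × 10^6/mL in complete HBSS were tested in triplicate, preincubated with the sample (in DMSO, or CHCl3 evaporated) for 10 min at 37 °C, then given A23187 for 10 min. Supernatant LTB4 was measured by RIA (3H-LTB4 tracer, rabbit antiserum, 18 h, 4 °C).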

[2] = Inhibition of cyclooxygenase in Wistar rat peritoneal leukocytes; type: cell-based; procedure, shortened: as §1
[3] = target: T2, Polyunsaturated fatty acid 5-lipoxygenase (Rattus norvegicus, UniProt P12527); experiment: Inhibition of 5-lipoxygenase in Wistar rat peritoneal leukocytes; type: cell-based
T2 sequence (P12527 whole entry): T1 sequence (whole entry)
Procedure, shortened: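 Male Wistar rat peritoneal leukocytes (~85% PMNs) elicited by ip 6% oyster glycogen, harvested 16-20 h later, and resuspended at 2.5 × 10^6 cells/mL in HBSS with 1.26 mM Ca2+ and 0.9 mM Mg2+. Triplicates were preincubated 10 min at 37 °C with the test agent, then stimulated 10 min with calcium ionophore A23187. Supernatant LTB4 was measured by radioimmunoassay using a 3H-LTB4 tracer and rabbit antiserum (4 °C, 18 h).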

[4] = Cell viability of Wistar rat peritoneal leukocytes by trypan blue exclusion method; type: cell-based, Leukocyte; conditions: read-out: Activity

C[C@H]1O[C@H](O[C@@H]2[C@@H](O)[C@H](OCCc3ccc(O)c(O)c3)O[C@H](CO[C@H]3O[C@@H](CO)[C@H](O)[C@@H](O)[C@@H]3O)[C@H]2OC(=O)/C=C/c2ccc(O)c(O)c2)[C@@H](O)[C@@H](O)[C@@H]1O
inhibition (Rattus norvegicus): 0% | inhibition [1]: 0%

CCn1c(=O)ccc2cc(COc3cc(F)cc(C4(OC)CCOCC4)c3)ccc21
inhibition (Rattus norvegicus): 47.8% | inhibition [1]: 100%

C=C1CCC[C@H](C)C(=O)[C@H](OC(C)=O)[C@@H]2[C@@H]1CC2(C)C
inhibition (Rattus norvegicus): 0% | inhibition [1]: 0%

COc1ccc(-c2cc(=O)c3c(O)cc(O)cc3o2)cc1 [ACACETIN]
inhibition (Rattus norvegicus): 69.5% | inhibition [1]: 77.6% | IC50 [2]: 77.5 µM | IC50 [3]: 123 µM

CC(/C=C/C=C(\C)C(=O)O)=C\C=C\C=C(C)\C=C\C=C(/C)C(=O)O[C@H]1O[C@H](CO[C@@H]2O[C@H](CO)[C@@H](O)[C@H](O)[C@H]2O)[C@@H](O)[C@H](O)[C@H]1O [CROCETIN MONOGENTIBIOSYL ESTER]
inhibition (Rattus norvegicus): 85.1% | inhibition [1]: 0% | IC50 [2]: 28.2 µM

O=C(/C=C/c1ccc(O)c(O)c1)O[C@H]1[C@H](O)[C@@H](O)[C@H](OCCc2ccc(O)c(O)c2)O[C@@H]1CO
inhibition (Rattus norvegicus): 0% | inhibition [1]: 0%

C[C@@H]1O[C@@H](O[C@@H]2[C@@H](O)[C@H](OCCc3ccc(O)c(O)c3)O[C@H](CO[C@@H]3OC[C@H](O)[C@H](O)[C@H]3O)[C@H]2OC(=O)/C=C/c2ccc(O)c(O)c2)[C@H](O)[C@H](O)[C@H]1O
inhibition (Rattus norvegicus): 0% | inhibition [1]: 0%

Cc1cc(-c2ccc(/N=N/c3c(S(=O)(=O)O)cc4cc(S(=O)(=O)O)cc(N)c4c3O)c(C)c2)ccc1/N=N/c1c(S(=O)(=O)O)cc2cc(S(=O)(=O)O)cc(N)c2c1O [TRYPAN BLUE]
viability [4]: 95%

C[C@H]1O[C@H](O[C@@H]2[C@@H](O)[C@H](OCCc3ccc(O)c(O)c3)O[C@H](CO[C@H]3OCC(O)(CO)[C@@H]3O)[C@H]2OC(=O)/C=C/c2ccc(O)c(O)c2)[C@@H](O)[C@@H](O)[C@@H]1O (some centres undefined)
inhibition (Rattus norvegicus): 0% | inhibition [1]: 0%

C=C1CC/C=C(\C)C(=O)C[C@@H]2[C@@H]1CC2(C)C [BUDDLEDIN C]
inhibition (Rattus norvegicus): 9.5% | inhibition [1]: 16.4% | IC50 [2]: > 200 µM | IC50 [3]: > 200 µM

C[C@@H]1O[C@@H](O[C@@H]2[C@@H](O)[C@H](OCCc3ccc(O)c(O)c3)O[C@H](CO)[C@H]2OC(=O)/C=C/c2ccc(O)c(O)c2)[C@H](O)[C@H](O)[C@H]1O
inhibition (Rattus norvegicus): 0% | inhibition [1]: 0%

CCC(OC)(c1cccc(OCc2ccc3ccccc3c2)c1)c1nccs1 (centres undefined)
inhibition (Rattus norvegicus): 0% | inhibition [1]: 100%

C=C1CC/C=C(\C)C(=O)[C@H](OC(C)=O)[C@@H]2[C@@H]1CC2(C)C [BUDDLEDIN A]
inhibition (Rattus norvegicus): 89.3% | inhibition [1]: 98% | IC50 [2]: 13.7 µM | IC50 [3]: 50.4 µM

O=C(O)c1ccc(OCCn2ccnc2)cc1
inhibition (Rattus norvegicus): 89.6% | inhibition [1]: 0%

C/C1=C\CC(C)(C)/C=C/C(=O)/C(C)=C/CC1
inhibition (Rattus norvegicus): 0% | inhibition [1]: 0%

C=C1CC/C=C(\C)C(=O)[C@H](O)[C@@H]2[C@@H]1CC2(C)C [BUDDLEDIN B]
inhibition (Rattus norvegicus): 47.9% | inhibition [1]: 49.3% | IC50 [2]: > 200 µM | IC50 [3]: > 200 µM

COC(CO[C@@H]1O[C@H](CO)[C@@H](OC(=O)/C=C/c2ccc(O)c(O)c2)[C@H](O[C@@H]2O[C@@H](C)[C@H](O)[C@@H](O)[C@H]2O)[C@H]1O)c1ccc(O)c(O)c1 (some centres undefined)
inhibition (Rattus norvegicus): 0% | inhibition [1]: 0%

COc1ccc2c(c1)c(CC(=O)O)c(C)n2C(=O)c1ccc(Cl)cc1
inhibition (Rattus norvegicus): 100% | inhibition [1]: 0%
